Source: ChEMBL document CHEMBL5046273, “Development of a Novel, Small-Molecule Brain-Penetrant Histone Deacetylase Inhibitor That Enhances Spatial Memory Formation in Mice” (J Med Chem, 2022)
Calls of active or inactive are those of the source. The rule behind the calls is not given here.

Assays:
[1] = Elimination rate in Swiss Webster mouse blood at 40 mg/kg, ip by LC-MS/MS analysis; format: ADME, organism-based
Method in brief: (§1)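 Single i.p. dose of 40 mg/kg in Swiss Webster mice; blood, brain and liver taken at several time points. Tissues homogenized in acetonitrile, centrifuged, spin-filtered, dried and reconstituted, with 4,5-diphenylimidazole as instrument standard. Quantified by LC–MS/MS on a C18 column with a formic acid/MeCN gradient. Mean ± SD (n = 4), fitted to a two-compartment PK model.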

Mus musculus = experiment: Cognitive enhancing effect in C57BL/6 mouse assessed as enhanced spatial memory at 20 to 40 mg/kg, ip measured after 24 hrs; format: functional, organism-based; details: dose 20-40 mg/kg
Method in brief: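 Male C57BL/6 mice trained to 30 s of total exploration of two identical objects (20 min maximum). Immediately afterwards they received one i.p. injection at 5 mL/kg in 100% DMSO (20, 30 or 40 mg/kg); vehicle DMSO, NaBu 600 mg/kg in saline. Object placement (moved object) tested at 24 h and object recognition (novel object) at 48 h. Time with that object compared to chance (15 s) by one-sample t-test.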

[2] = AUC in Swiss Webster mouse blood at 40 mg/kg, ip by LC-MS/MS analysis; format: ADME, organism-based; design: dose 40 mg/kg; method in brief: as §1
[3] = biological target: Histone deacetylase (Homo sapiens) (UniProt Q13547+O15379+Q9UBN7+Q92769+Q9UQL6+Q8WUI4+Q9BY41+Q96DB2+P56524+Q9UKV0+Q969S8); experiment: Inhibition of HDAC in human DU-145 cells assessed as increase in histone H3 acetylation at 50 to 100 uM after 24 hrs by immunofluorescence microscopy; format: cell-based; details: dose 50-100 µM
Method in brief: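 Cells were fixed in 4% PFA and permeabilized in TBS-T/BSA. Staining used anti-acetyl-H3 (Lys9/Lys14) at 1:2000, an AlexaFluor 488 secondary and DAPI. At least five random fields were imaged by fluorescence microscopy; three independent experiments.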

DU-145 [4] = experiment: Cytotoxicity against human DU-145 cells assessed as reduction in cell viability incubated for 48 hrs by MTT assay; format: functional
Method in brief: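 DU145 cells grown in DMEM with 10% FBS, penicillin/streptomycin and L-glutamine at 37 °C and 5% CO2. Cells seeded at 14 000/well and allowed to adhere 24 h. Compounds diluted from 10 mM DMSO stocks into medium (final 25–100 μM), DMSO vehicle, triplicate wells, 48 h. MTT 250 μg/mL for 4 h, dissolved in DMSO, A570 (ref 690). Normalized to DMSO; three independent experiments.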

[5] = Half life in Swiss Webster mouse blood at 40 mg/kg, ip by LC-MS/MS analysis; format: ADME, organism-based; details: in vivo; method in brief: as §1
[6] = AUC in Swiss Webster mouse liver at 40 mg/kg, ip by LC-MS/MS analysis; format: ADME, organism-based; design: dose 40 mg/kg; details: in vivo; method in brief: as §1
[7] = Tmax in Swiss Webster mouse blood at 40 mg/kg, ip by LC-MS/MS analysis; format: ADME, organism-based; method in brief: as §1
[8] = Drug uptake in BALB/c mouse liver at 40 mg/kg, ip measured upto 60 mins by mass spectroscopy analysis; format: ADME, organism-based; details: in vivo, 1 h
Method in brief: (§2)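 BALB/c mice received 40 mg/kg i.p. Retro-orbital blood was collected under isoflurane, then liver and whole brain after CO2 euthanasia, at 10, 30 and 60 min. Acetonitrile extracts were spin-filtered with 4,5-diphenylimidazole as instrument standard and analysed by LC–MS/MS.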

[9] = Drug uptake in BALB/c mouse blood at 40 mg/kg, ip measured upto 60 mins by mass spectroscopy analysis; format: ADME, organism-based; details: in vivo, 1 h; method in brief: as §2
[10] = biological target: T1, Protein deacetylase HDAC6 (Homo sapiens, UniProt Q9UBN7); experiment: Inhibition of HDAC6 in human DU-145 cells assessed as increase in histone H3 acetylation after 24 hrs by immunofluorescence microscopy; format: cell-based
T1 sequence (Q9UBN7 whole entry): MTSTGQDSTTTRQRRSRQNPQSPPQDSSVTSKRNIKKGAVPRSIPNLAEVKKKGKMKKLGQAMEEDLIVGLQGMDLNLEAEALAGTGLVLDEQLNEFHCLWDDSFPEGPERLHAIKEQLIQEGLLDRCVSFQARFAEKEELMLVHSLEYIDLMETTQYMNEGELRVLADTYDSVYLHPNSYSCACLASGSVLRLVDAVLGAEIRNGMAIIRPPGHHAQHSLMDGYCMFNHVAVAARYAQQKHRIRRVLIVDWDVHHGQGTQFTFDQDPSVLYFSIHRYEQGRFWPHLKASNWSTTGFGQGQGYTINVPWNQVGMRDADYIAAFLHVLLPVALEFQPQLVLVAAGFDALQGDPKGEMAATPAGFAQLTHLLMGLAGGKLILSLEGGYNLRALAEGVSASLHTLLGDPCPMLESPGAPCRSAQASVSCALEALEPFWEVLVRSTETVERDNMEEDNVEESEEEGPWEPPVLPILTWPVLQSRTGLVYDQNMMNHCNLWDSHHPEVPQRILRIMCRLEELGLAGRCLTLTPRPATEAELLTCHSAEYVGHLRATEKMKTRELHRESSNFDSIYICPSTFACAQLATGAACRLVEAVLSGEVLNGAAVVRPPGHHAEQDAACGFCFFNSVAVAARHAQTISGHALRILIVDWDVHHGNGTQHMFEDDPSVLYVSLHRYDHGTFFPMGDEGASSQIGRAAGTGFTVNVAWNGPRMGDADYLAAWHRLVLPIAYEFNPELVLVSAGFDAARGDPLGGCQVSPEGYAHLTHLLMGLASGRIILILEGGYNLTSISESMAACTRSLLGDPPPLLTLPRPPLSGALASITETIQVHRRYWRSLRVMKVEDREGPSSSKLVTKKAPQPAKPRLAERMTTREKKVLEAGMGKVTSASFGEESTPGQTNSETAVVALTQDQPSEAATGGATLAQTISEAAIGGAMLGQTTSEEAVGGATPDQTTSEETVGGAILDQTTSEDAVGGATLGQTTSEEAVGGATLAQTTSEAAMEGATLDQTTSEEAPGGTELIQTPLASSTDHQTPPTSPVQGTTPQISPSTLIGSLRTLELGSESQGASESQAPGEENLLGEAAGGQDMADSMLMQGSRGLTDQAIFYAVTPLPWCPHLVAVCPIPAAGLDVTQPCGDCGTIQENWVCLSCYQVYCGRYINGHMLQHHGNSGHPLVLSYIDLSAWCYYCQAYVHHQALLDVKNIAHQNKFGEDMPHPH

DU-145 [11] = experiment: Cytotoxicity against human DU-145 cells assessed as reduction in cell viability at 100 uM incubated for 48 hrs by MTT assay; format: functional
Method in brief: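 DU145 cells in DMEM with 10% FBS were seeded at 14 000 cells/well and allowed to adhere for 24 h. Test agents were diluted from 10 mM DMSO stocks (100, 50, 25 µM; 10, 5, 1.25 nM) and applied in triplicate for 48 h at 37 °C, 5% CO2, with DMSO as vehicle. Read-out was 250 µg/mL MTT for 4 h, DMSO solubilization, and A570 with 690 nm reference. Values normalized to DMSO.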

[12] = Tmax in Swiss Webster mouse brain at 40 mg/kg, ip by LC-MS/MS analysis; format: ADME, organism-based; method in brief: as §1
[13] = Cmax in Swiss Webster mouse brain at 40 mg/kg, ip by LC-MS/MS analysis; format: ADME, organism-based; design: route intraperitoneal, dose 40 mg/kg; method in brief: as §1
[14] = Cmax in Swiss Webster mouse blood at 40 mg/kg, ip by LC-MS/MS analysis; format: ADME, organism-based; design: route intraperitoneal, dose 40 mg/kg; details: in vivo; method in brief: as §1
[15] = Drug uptake in BALB/c mouse hippocampus at 20 to 40 mg/kg, ip measured after 10 mins by mass spectroscopy method; format: ADME, organism-based; details: in vivo, dose 20-40 mg/kg
Method in brief: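 BALB/c mice were dosed i.p.: 20 mg/kg with brains taken at 10 min (two mice), or 40 mg/kg with brains taken at 10 and 30 min. Dorsal hippocampus was dissected on wet ice, extracted in acetonitrile and analysed by LC–MS/MS in MRM mode (m/z 485 [M+Na+] transitions) against a 4,5-diphenylimidazole internal standard.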

CC(C)(C)OC(=O)CC(O)/C=C/CCSSCC/C=C/C(O)CC(=O)OC(C)(C)C (configuration not stated)
k el [1]: 0.000367 s⁻¹
Activity (Mus musculus): Active
AUC [2]: 88.1 ng·h/mL
inhibition [3]: Active
Activity (DU-145 [4]): Dose-Dependent Effect
CC50 (DU-145 [4]; read-out: LD50 (the source's name)): 39 µM
t1/2 [5]: 45.4 min
AUC [6]: 31091 ng·min/g
Tmax [7]: 10 min
Drug uptake [8]: Active
Drug uptake [9]: Active
IC50 [10]: 12 µM
inhibition at 100 µM (DU-145 [11]): 80%
Tmax [12]: 10 min
Cmax [13]: 82.5 ng/g
Cmax [14]: 131.2 ng/mL
Drug uptake [15]: Active
